Format in all cases: functional
For assay [1], the species on record is Rattus norvegicus. The experiment in a line: Ability of compound at 1 uM to potentiate GABA-mediated currents in cultured postnatal rat hippocampal neurons using whole-cell patch clamp method; NR=No response. In short, it runs like this: (§1)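 Cultured postnatal rat hippocampal neurons (pups 1-2 days old, 3-10 days in vitro) were whole-cell voltage-clamped at -60 mV and room temperature (~22 °C), with a CsCl/HEPES/EGTA pipette solution at pH 7.3. Compound plus 1 μM GABA was pressure-ejected for 200 ms, with DMSO <0.2% final. Peak current was normalized to 1 μM GABA alone on the same cell (100% = no change). N = cells.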
On the technique in general: In patch-clamp work, channel activity is measured electrically.

The species named for assay [2] is Rattus norvegicus. Briefly: Ability of compound at 10 uM for current activation in the absence of GABA in cultured postnatal rat hippocampal neurons using whole-cell patch clamp method; NR=No response. The method, boiled down: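 Whole-cell voltage clamp at -60 mV and ~22 °C in rat hippocampal cultures (postnatal pups, 3-10 days in vitro), with a CsCl-based pipette solution at pH 7.3. Compound alone, without GABA, was pressure-ejected for 200 ms (DMSO <0.2% final). The peak directly gated current was compared with the same cell's response to 1 μM GABA alone. N = cells.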

The species named for assay [3] is Rattus norvegicus. The experiment in a line: Ability of compound at 1 uM for current activation in the absence of GABA in cultured postnatal rat hippocampal neurons using whole-cell patch clamp method; NR=No response.
For assay [4], the species on record is Rattus norvegicus. Briefly: Ability of compound at 1 uM to potentiate GABA-mediated currents in cultured postnatal rat hippocampal neurons using whole-cell patch clamp method. In short, it runs like this:
as §1

The species named for assay [5] is Rattus norvegicus. The experiment in a line: Ability of compound at 10 uM for current activation in the absence of GABA in cultured postnatal rat hippocampal neurons using whole-cell patch clamp method. In short, it runs like this:
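Whole-cell voltage clamp at -60 mV, room temperature (~22 °C), on hippocampal neurons cultured 3-10 days from 1-2 day old albino rat pups. Pipette solution is CsCl-based, pH 7.3. Compound is applied at 10 µM in the absence of GABA (DMSO stock, final DMSO <0.2%) by 200 ms pressure ejection. Peak gated current is compared with the same cell's 1 µM GABA response. N = cells.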

The species entered for assay [6] is Rattus norvegicus. The experiment in a line: Ability of compound at 10 uM to potentiate GABA-mediated currents in cultured postnatal rat hippocampal neurons using whole-cell patch clamp method. The method, boiled down:
as §1

Assay [7] is filed under the species Rattus norvegicus. Briefly: Ability of compound at 1 uM for current activation in the absence of GABA in cultured postnatal rat hippocampal neurons using whole-cell patch clamp method.
For assay [8], the species on record is Rattus norvegicus. The experiment in a line: Effective concentration against current mediated by 1 uM GABA in cultured rat hippocampal neurons.

Active and inactive are the calls of the source. The rule behind the calls is not given here.

On to `C[C@]12CC[C@H]3[C@@H](CC[C@H]4C[C@H](O)CC[C@@H]43)[C@@H]1CC[C@H]2C#N`, for which, in the assay listed under Rattus norvegicus [1], the Response result is “inactive”. Moreover, the Gated current result in the assay listed under Rattus norvegicus [2] was “inactive”.

For the compound `C[C@H]1C2CC[C@@]3(C)C(CC[C@@H]3C#N)C2CC[C@H]1CCO` (some centres not stated), the Gated current entry in the assay listed under Rattus norvegicus [3] is “inactive”. In addition, in the assay listed under Rattus norvegicus [4], the Response is reported as 382%. The same compound yielded a Gated current in the assay filed under Rattus norvegicus [5] of 26%.

On to `CC1(C)C2CC[C@@]3(C)C(CC[C@H]3C#N)C2CC[C@H]1CCO` (some centres not stated), for which, in the assay listed under Rattus norvegicus [1], the Response result is “inactive”. For the same compound, in the assay listed under Rattus norvegicus [2], the Gated current result was “inactive”.

`C[C@]12CC[C@@H](O)C[C@@H]1CC[C@@H]1[C@@H]2CC[C@]2(C)[C@H](C#N)CC[C@@H]12`: the Response result in the assay filed under Rattus norvegicus [1] is “inactive”. Also, the Gated current entry in the assay listed under Rattus norvegicus [2] was “inactive”.

Turning to `C[C@@H]1C2CC[C@@]3(C)C(CC[C@@H]3C#N)C2CC[C@H]1CCO` (some centres not stated), in the assay listed under Rattus norvegicus [6], the Response is listed as 244%. Moreover, the Response entry in the assay listed under Rattus norvegicus [1] is “inactive”. In the assay filed under Rattus norvegicus [2], the Gated current result was “inactive”.

For the compound `C[C@]12CCC3C[C@H](CCO)CCC3C1CC[C@H]2C#N` (some centres not stated), in the assay filed under Rattus norvegicus [1], the Response result is “inactive”. In addition, the Gated current entry in the assay filed under Rattus norvegicus [2] was “inactive”.

As for `C[C@]12CC[C@@H](O)C[C@@H]1CC[C@@H]1[C@@H]2CC[C@]2(C)[C@@H](C#N)CC[C@@H]12`, the Response in the assay listed under Rattus norvegicus [4] is recorded as 443%. Besides, the results for the Gated current in the assay listed under Rattus norvegicus [5] and in the assay filed under Rattus norvegicus [7] were 49% and 22%, respectively.

Regarding `C[C@@H]1C2CC[C@@]3(C)C(CC[C@H]3C#N)C2CC[C@H]1CCO` (some centres not stated), in the assay listed under Rattus norvegicus [1], the Response entry was “inactive”. For the same compound, the Gated current entry in the assay listed under Rattus norvegicus [2] is “inactive”.

Take `CC1(C)C2CC[C@@]3(C)C(CC[C@@H]3C#N)C2CC[C@H]1CCO` (some centres not stated): the Response in the assay filed under Rattus norvegicus [4] came to 220%. Further, in the assay filed under Rattus norvegicus [2], the Gated current result was “inactive”.

Take `CC(=O)[C@H]1CCC2C3CC[C@@H](CCO)CC3CC[C@@]21C` (some centres not stated): a half-maximal response in the assay filed under Rattus norvegicus [8] (EC50) required 200 nM.

In the case of `C[C@]12CCC3C[C@H](CCO)CCC3C1CC[C@@H]2C#N` (some centres not stated), in the assay filed under Rattus norvegicus [4], the Response is given as 255%. The Gated current result in the assay filed under Rattus norvegicus [2] is “inactive”.

`C[C@]12CC[C@H]3[C@@H](CC[C@H]4C[C@H](O)CC[C@@H]43)[C@@H]1CC[C@@H]2C#N`: the Response in the assay listed under Rattus norvegicus [4] came out at 372%. Further, the Gated current in the assay listed under Rattus norvegicus [5] came to 38%; in the assay listed under Rattus norvegicus [7], 15%.

Source of the values: ChEMBL document CHEMBL1127035, “Neurosteroid analogues: structure-activity studies of benz[e]indene modulators of GABAA receptor function. 1. The effect of 6-methyl substitution on the electrophysiological activity of 7-substituted benz[e]indene-3-carbonitriles” (J Med Chem, 1993).
